This passage reports Km and Vmax results from ChEMBL document CHEMBL1126092, “Design, synthesis, and biological evaluation of novel 4-substituted 1-methyl-1,2,3,6-tetrahydropyridine analogs of MPTP” (J Med Chem, 1992).

Substrate in series [1]: CN1CC=C(OC(=O)N(C)c2ccccc2)CC1
In words: (§1) Tested against Monoamine oxidase B enzyme from bovine liver mitochondria. The procedure, abridged: (§2)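 Bovine liver mitochondrial MAO-B, 0.05 unit/mL (unit = 1 μmol benzylamine→benzaldehyde per min; equivalent to 3.7 nmol protein), incubated at 37 °C in 0.1 M sodium phosphate pH 7.4. Reaction started by substrate addition, final 0.1–3.0 mM. Product formation monitored spectrophotometrically, initial rates taken 30–180 s after enzyme addition. Apparent Vmax and KM from double reciprocal plot.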

Substrate in series [2]: CN1CC=C(OC(=O)N(C)C)CC1
The description is as §1. The procedure, abridged:
as §2

Substrate in series [3]: CN1CC=C(Cc2ccccc2)CC1
Described as §1. In short, it runs like this:
as §2

Substrate in series [4]: CN1CC=C(Sc2ccccc2)CC1
Described as §1. In short, it runs like this: as §2

Substrate in series [5]: CN1CC=C(Oc2ccccc2)CC1
The description is as §1. In short, it runs like this: as §2

B1: Amine oxidase [flavin-containing] B (Bos taurus) (protein)
chain: MSSKCDVVVVGGGISGMAAAKLLHDSGLNVIVLEARDRVGGRTYTLRNQKVKYVDLGGSYVGPTQNHILRLSKELGLETYKVNEVERLIHHTKGKSYPFRGSFPSVWNPITYLDHNNLWRTMDDMGREIPSDAPWKAPLAEQWDLMTMKELLDKICWTESSKQLAILFVNLCVTAEIHEVSALWFLWYVKQCGGTTRIFSTSNGGQERKFVGGSGQVSERIMDLLGDRVKLERPVIHIDQTGENVLVETLNHELYEAKYVISAVPPVLGMKIHFNPPLPMMRNQLITRVPLGSVIKSIVYYKEPFWRNMDYCGSMIIEGEEAPVAYALDDTKPDGSYPAIIGFILAHKARKLARLTKEERLKKLCDLYAKVLGSQEALHPVHYEEKNWCEEQYSGGCYTSYFPPGIMTQYGRVLRQPVGRIYFAGTETATHWSGYMEGAVEAGERAAREILHAMGKIPEDEIWLPEPESVDVPAKPITTTFLQRHLPSVPGLLKLIGLTTIFSATALGFLAHKRGLLVRI
For B1, the Km stood at 3850 µM in series [1]; 7100 µM in series [2]; 83 µM in series [3]; 80 µM in series [4]; 234 µM in series [5]. Further, the Vmax in series [1] worked out at 0.255 µM/min; in series [2], 0.401 µM/min; in series [3] it was 0.222 µM/min; in series [4], 0.274 µM/min; in series [5], 0.161 µM/min.

For orientation: Km means the concentration of substrate that gives half-maximal velocity. For orientation: Vmax means the top rate of the reaction or transport when substrate is in excess.
